Results as given in PubChem BioAssay.
The source made the active and inactive calls.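 Rule for the calls, unless noted: active = Her2 level under about 52% in both replicate screens, with viability over 70% of control (limit read from the data); inconclusive = Her2 under the limit in one screen only, or viability under 70%; inactive = Her2 level above the set limit.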

Columns and labels:
[1] = reducers of endogenous Her2 protein level, primary screen, SKBR3 breast tumor cells, AlphaScreen, ATP viability (AID 461); details: 18-24 h, measured here: SKBR3 viability, ATP luminescence, at 10 µM;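 for Her2 level: lower value means less Her2 protein in the cells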;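 for viability: percent of carrier control wells set as 100% viability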
[2] = target: Receptor tyrosine-protein kinase erbB-2 (Homo sapiens) (UniProt P04626); experiment: as above; details: 18-24 h, at 10 µM, stronger effect = lower value
Sequence of Receptor tyrosine-protein kinase erbB-2 (Homo sapiens) (P04626 whole entry, looked up): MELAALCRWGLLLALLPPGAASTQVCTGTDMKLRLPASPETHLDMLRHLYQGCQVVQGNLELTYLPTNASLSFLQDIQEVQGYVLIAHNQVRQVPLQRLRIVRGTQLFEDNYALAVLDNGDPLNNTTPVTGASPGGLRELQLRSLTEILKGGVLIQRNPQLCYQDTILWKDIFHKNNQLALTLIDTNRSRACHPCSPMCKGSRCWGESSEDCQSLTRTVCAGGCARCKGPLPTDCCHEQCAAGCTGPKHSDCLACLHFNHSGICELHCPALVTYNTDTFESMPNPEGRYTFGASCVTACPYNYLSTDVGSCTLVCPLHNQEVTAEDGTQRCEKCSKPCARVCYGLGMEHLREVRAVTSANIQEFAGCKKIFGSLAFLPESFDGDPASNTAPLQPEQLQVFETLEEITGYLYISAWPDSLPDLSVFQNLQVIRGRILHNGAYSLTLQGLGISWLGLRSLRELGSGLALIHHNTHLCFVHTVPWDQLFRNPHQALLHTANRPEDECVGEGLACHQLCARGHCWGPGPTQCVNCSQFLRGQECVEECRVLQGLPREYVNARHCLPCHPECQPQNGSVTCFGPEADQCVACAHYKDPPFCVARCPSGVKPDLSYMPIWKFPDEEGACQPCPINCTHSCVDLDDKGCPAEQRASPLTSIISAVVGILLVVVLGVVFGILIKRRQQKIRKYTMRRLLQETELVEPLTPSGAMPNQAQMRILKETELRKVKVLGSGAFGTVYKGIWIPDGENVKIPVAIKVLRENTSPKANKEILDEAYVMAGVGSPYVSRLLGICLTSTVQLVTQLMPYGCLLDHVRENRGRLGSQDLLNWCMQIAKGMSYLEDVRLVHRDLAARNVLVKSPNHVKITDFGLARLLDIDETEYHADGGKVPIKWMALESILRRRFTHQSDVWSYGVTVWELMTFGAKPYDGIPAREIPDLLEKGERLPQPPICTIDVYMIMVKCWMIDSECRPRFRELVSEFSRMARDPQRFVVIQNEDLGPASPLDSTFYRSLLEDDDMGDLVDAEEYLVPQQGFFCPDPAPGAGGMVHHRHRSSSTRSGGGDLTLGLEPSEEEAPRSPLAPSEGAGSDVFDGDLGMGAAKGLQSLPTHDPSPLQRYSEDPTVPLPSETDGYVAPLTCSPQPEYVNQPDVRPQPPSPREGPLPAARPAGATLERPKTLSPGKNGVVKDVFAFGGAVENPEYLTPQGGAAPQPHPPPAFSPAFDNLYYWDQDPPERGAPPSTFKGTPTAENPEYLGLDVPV

[3] = SK-BR-3 cell growth inhibitors, pilot screen, 24 h, human (AID 572;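 active = viability at or below 10% of carrier control in both of two separate runs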;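 note: compound exposure lasted between 18 and 24 h rather than exactly 24 h; 100% = carrier-treated control wells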); details: SK-BR-3 viability, CellTiter-Glo luminescence, at 10 µM, stronger effect = lower value
[4] = HUVEC growth inhibition – cell-based, human, primary screen (AID 575;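 active = viability at or below 30% in both replicate assays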;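 note: 100% = median of untreated cell wells with 0.1% DMSO on each plate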); details: HUVEC proliferation, CellTiter-Glo luminescence, 72 h; at 10 µM; stronger effect = lower value
Method in brief: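 System: primary human umbilical vein endothelial cells; Quantity: 1250 endothelial cells in each well; Buffer or medium: supplemented EBM, 2% fetal bovine serum; Doses: one dose, 10 µM final, 0.1% DMSO; Incubation: 72 h compound incubation; Technique: ATP-based CellTiter-Glo luminescent read; Evaluation: percent of median DMSO-control luminescence; Controls: vehicle and MePR control wells.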

[5] = growth inhibitors of H69AR lung tumor, primary screen, human, duplicate replicates (AID 580;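 active = viability at or under a set limit in both replicates, limit being median viability minus 3 SD, cut at about 48% in these data, passing the limit was not always enough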;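 note: 100% = mean luminescence of untreated wells and 0% = no signal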); details: H69AR lung tumor cells viability, ATP luminescence, 72 h; at 10 µM; stronger effect = lower value
[6] = reversal of MRP1-mediated doxorubicin resistance, pilot screen, H69AR cells, doxorubicin co-treatment (AID 601;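 active = viability loss from added drug above about 55%, and viability with drug at most 40%, in both replicates, limit read from the data, passing the limit was not always enough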); details: CellTiter-Glo, 72 h, at 10 µM; for differential viability (reversal): stronger effect = higher value
[7] = 384-well plate pilot, post-Golgi transport modulator project, inhibition of yeast transport mutant growth (AID 636; in the data active = inhibition above about 31%); details: absorbance 615 nm, about 18 h, stronger effect = higher value
[8] = growth suppression of yeast trafficking mutant, preliminary HTS, modulators of trafficking downstream of Golgi apparatus project, 1536-format plate, OD 615 nm (AID 637; in the data active = inhibition above about 30%); details: yeast transport mutant growth, absorbance 615 nm, 18 h; stronger effect = higher value
[9] = H69AR cells + 2 uM doxorubicin, measured here: viability with 2 uM doxorubicin, stronger effect = lower value
[10] = H69AR cells, compound alone cytotoxicity

Row | SMILES | viability [1] | Her2 level [2] | viability [3] | viability [4] | viability [5] | differential viability (reversal) ([6]; H69AR cells + 2 uM doxorubicin) | viability [6, 9] | viability [6, 10] | inhibition [7] | inhibition [8]
1 | Cc1cc(C)c(NC(=O)C2CSCCS2)c(C)c1 (stereo not given) | 90% | 79.5% (inactive) | 90% (inactive) | 99.7% (inactive) | 100% (inactive) | 14.1% (inactive) | 85.9% | 100% | -3.82% (inactive) | -7.17% (inactive)
2 | CCn1c(=O)cc(SCC(=O)N2CCOCC2)c2ccccc21 | 92% | 75% (inactive) | 92% (inactive) | 63.1% (inactive) | 85.4% (inactive) | 17.4% (inactive) | 68% | 85.4% | -6.05% (inactive) | -3.45% (inactive)
3 | CCOC(=O)c1ccc(N2C(=O)C3CC=CCC3C2=O)cc1 (stereo not given) | 112% | 116% (inactive) | 112% (inactive) | 92.8% (inactive) | 99.3% (inactive) | 7.42% (inactive) | 91.9% | 99.3% | -6.4% (inactive) | -10.2% (inactive)
4 | COc1cc(-c2c(C#N)c(N)nc3c2CCCC3)cc(OC)c1OC | 89% | 72% (inactive) | 89% (inactive) | 74.2% (inactive) | 76.4% (inactive) | -9.71% (inactive) | 86.1% | 76.4% | -2.63% (inactive) | 3.39% (inactive)
5 | C=CCN(C(=O)CNC(=O)c1ccco1)C(C(=O)NC1CCCCC1)c1ccccc1F (stereo not given) | 108% | 108% (inactive) | 108% (inactive) | 96.2% (inactive) | 100% (inactive) | 6.92% (inactive) | 93.5% | 100% | -2.43% (inactive) | 1.27% (inactive)
6 | COc1cccc2cc(C(=O)N3CCN(C45CC6CC(CC(C6)C4)C5)CC3)c(=O)oc12 | 93.5% | 92% (inactive) | 93.5% (inactive) | 81.8% (inactive) | 107% (inactive) | 12.5% (inactive) | 94.7% | 107% | -3.16% (inactive) | -9.52% (inactive)
7 | CC(=O)NS(=O)(=O)c1ccc(NC(=O)c2ccccc2F)cc1 | 72% | 95% (inactive) | 72% (inactive) | 87.3% (inactive) | 99.4% (inactive) | 3.83% (inactive) | 95.5% | 99.4% | 0% (inactive) | 2.33% (inactive)
8 | COc1ccc(CCNC(=O)C2CCN(C(=O)N(C)C)CC2)cc1OC | 86.5% | 117% (inactive) | 86.5% (inactive) | 108% (inactive) | 92.8% (inactive) | 1.61% (inactive) | 91.2% | 92.8% | -2.05% (inactive) | -4.67% (inactive)
9 | COc1cccc(C(=O)n2cnnc2N)c1OC | 120% | 88.5% (inactive) | 120% (inactive) | 89.2% (inactive) | 89.9% (inactive) | 6.76% (inactive) | 83.1% | 89.9% | -5.6% (inactive) | -3.49% (inactive)
10 | COC(=O)CCn1nnc(-c2cccs2)n1 | 99.5% | 126% (inactive) | 99.5% (inactive) | 101% (inactive) | 103% (inactive) | 5.5% (inactive) | 97.4% | 103% | 3.73% (inactive) | 4.1% (inactive)
11 | CCC(=O)/C=C1\Sc2ccc(OC)cc2N1CCO | 120% | 98% (inactive) | 120% (inactive) | 98.6% (inactive) | 87.8% (inactive) | 2.07% (inactive) | 85.7% | 87.8% | -4.21% (inactive) | -4.68% (inactive)
12 | O=c1cnnc(NCc2ccccc2)[nH]1 | 88.5% | 108% (inactive) | 88.5% (inactive) | 106% (inactive) | 103% (inactive) | 11.8% (inactive) | 91.5% | 103% | -5.79% (inactive) | -5.33% (inactive)
13 | Cc1ccc(-n2nnnc2SCC(=O)c2cc(C)n(CC3CCCO3)c2C)cc1 (stereo not given) | 83.5% | 106% (inactive) | 83.5% (inactive) | 70.8% (inactive) | 86% (inactive) | -9.62% (inactive) | 95.7% | 86% | -5.07% (inactive) | 0.48% (inactive)
14 | CC(=O)N1CCN(S(=O)(=O)c2cccc(C(=O)Nc3ccc4c(c3)CCC4)c2)CC1 | 76.5% | 90.5% (inactive) | 76.5% (inactive) | 77.9% (inactive) | 98% (inactive) | 4.81% (inactive) | 93.2% | 98% | -5.53% (inactive) | 5% (inactive)
15 | CN(C)c1nc(SCCOC(=O)c2ccccc2)nc(N(C)C)n1 | 96% | 80.5% (inactive) | 96% (inactive) | 82.1% (inactive) | 101% (inactive) | 16.4% (inactive) | 85% | 101% | -4.47% (inactive) | -2.67% (inactive)
